Results from different studies.
Each line is one published result; the experiments were not run side by side.
Target: Mu-type opioid receptor (OPRM1, Homo sapiens, UniProt P35372)

SMILES | assay | system | conditions | measurement | result
COc1ccc2c(c1)O[C@H](c1ccc(OC)c(OC)c1)C[C@@H]2NC(=O)C1(c2ccc3c(c2)OC(F)(F)O3)CC1 | cell-free assay |  | 10 µM | inhibition | 6.01%
COc1ccsc1CNCC[C@@]1(c2ccccn2)CCOC2(CCCC2)C1 | β-arrestin recruitment, agonist | HEK-293T |  | Emax | < 5%
CCCCC/C=C\C/C=C\C/C=C\C/C=C\CCCC(=O)O | ligand displacement, radioligand |  | 10 µM, cell membranes | inhibition | 80%
CC1=C(C#N)C(c2ccc3[nH]nc(C)c3c2)C(C#N)=C(C)N1 | ligand displacement |  | 10 µM | inhibition | 2.64%
CC[C@@H]1CN2CC[C@@]3(O)C(=Nc4cccc(OC)c43)[C@@H]2C[C@@H]1/C(=C\OC)C(=O)OC | β-arrestin recruitment, agonist |  |  | Emax | < 50%
CN(C)C(=O)Cn1cc(-c2nc(C3(c4ccc(-c5cnc(N)nc5)cc4)CC3)no2)cn1 | cell-free assay |  | 10 µM | inhibition | 12.6%
CN1CCN(c2cc(-c3ccncc3)c(-c3ccc4ccccc4c3)nn2)CC1 | calcium signal, agonist | OPRM1 | 12.5 µM | activation | 0.3%
CC1(C)SSC(C)(C)[C@@H](NC(=O)[C@@H](N)Cc2ccc(O)cc2)C(=O)NCC(=O)N[C@@H](Cc2ccccc2)C(=O)N2CCN(CC2)C(=O)[C@H](Cc2ccccc2)NC(=O)CNC(=O)[C@@H]1NC(=O)[C@@H](N)Cc1ccc(O)cc1 | cAMP, agonist, luciferase | HEK293 |  | Emax | 86%
COc1ccsc1CNCC[C@@]1(c2ccccn2)CCOC2(CCCC2)C1 | β-arrestin recruitment, agonist |  |  | Emax | < 50%
C[C@H](C(=O)N[C@H]1COc2ccccc2[C@@H]1S(C)(=O)=O)c1ccc(F)cc1 | ligand displacement |  | 10 µM | inhibition | -8%
COCc1c(-c2cc3cc(C)cc(OC)c3s2)c2c(N)ncnn2c1CN1CCNC(=O)C1 | ligand displacement, radioligand |  | 10 µM | inhibition | 31%
Clc1ccc2c(C3CCN(CCc4c[nH]c5ccccc45)CC3)c[nH]c2c1 | ligand displacement, radioligand |  | 10 µM | inhibition | 93%
Nc1ncc(-c2nc(N3CCOCC3)nc(N3CCOCC3)n2)c(C(F)F)n1 | cell-free assay, radioligand |  | 10 µM | remaining signal | 104%
c1ccc(C(NCCNC(c2ccccc2)c2ccccc2)c2ccccc2)cc1 | ligand displacement |  | 10 µM | inhibition | 21%
CC(C)N1CCC[C@H]1CNC(=O)c1cn(C2CCCC2)c(=O)c2c1c1ccccc1n2C | ligand displacement, radioligand |  | 10 µM | inhibition | 5%
CCN(CC)CCCC[C@H](NC(=O)[C@H](CC(C)C)NC(=O)[C@H](C)NC(=O)[C@H](Cc1ccccc1)NC(=O)c1ccc(C(C)(C)C)cc1)C(=O)N[C@@H](CO)C(=O)OC | ligand displacement, radioligand |  | 10 µM | remaining binding | 48.6%
